Our source for the IC50 values is ChEMBL document CHEMBL1147233, “Chemistry and structure-activity relationship of HIV-1 integrase inhibitor integracide B and related natural products” (J Nat Prod, 2003).

Experiment [1] deals with Type II restriction enzyme EcoRI (Escherichia coli, UniProt P00642). Kind of experiment: Inhibition of Escherichia coli ECOR1.
The target of experiment [2] is T1, Human immunodeficiency virus type 1 integrase (Human immunodeficiency virus 1, UniProt Q7ZJM1). The experiment is described as follows: Inhibition of recombinant HIV1 integrase using unprocessed donor DNA by coupled assay. In short, it runs like this:
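Unprocessed donor DNA and inhibitor incubated with recombinant integrase together for 30 min, then target DNA added; strand-transfer product measured. Final DMSO 10%. IC50 from serial 2-fold dilutions in duplicate or triplicate; values without error limits are the average of these.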

Experiment [3] in a line: Inhibition of DNAse.
Experiment [4] deals with T1, Human immunodeficiency virus type 1 integrase. Kind of experiment: Inhibition of recombinant HIV1 integrase using preprocessed donor DNA treated after washing excess enzyme by strand transfer assay. The procedure, abridged: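 Integrase preincubated with preprocessed donor DNA, unbound enzyme washed off, then target DNA and inhibitor added together. Strand transfer product measured. Final DMSO 10%. IC50 from serial 2-fold dilutions run in duplicate or triplicate; values without error limits are the average of these.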

T1 sequence (Q7ZJM1 whole entry): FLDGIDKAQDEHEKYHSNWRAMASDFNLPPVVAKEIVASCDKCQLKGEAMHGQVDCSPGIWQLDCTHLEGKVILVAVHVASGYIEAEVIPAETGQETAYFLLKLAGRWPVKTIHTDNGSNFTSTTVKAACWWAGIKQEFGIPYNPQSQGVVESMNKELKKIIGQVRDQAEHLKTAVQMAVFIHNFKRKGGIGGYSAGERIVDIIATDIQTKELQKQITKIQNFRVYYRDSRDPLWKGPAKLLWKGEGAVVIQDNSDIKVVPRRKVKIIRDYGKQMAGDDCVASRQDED
Sequence of Type II restriction enzyme EcoRI (P00642 whole entry): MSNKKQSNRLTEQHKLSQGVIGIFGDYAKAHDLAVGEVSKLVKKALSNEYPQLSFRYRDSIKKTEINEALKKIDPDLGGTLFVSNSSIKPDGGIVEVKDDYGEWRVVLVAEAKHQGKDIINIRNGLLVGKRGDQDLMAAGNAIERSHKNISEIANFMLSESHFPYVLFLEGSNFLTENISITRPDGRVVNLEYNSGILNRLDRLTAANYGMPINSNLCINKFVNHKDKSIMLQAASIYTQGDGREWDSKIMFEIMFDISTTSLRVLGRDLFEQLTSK

Take `C=C(CC[C@@H](C)[C@H]1CC=C2C3=C([C@@H](O)[C@H](OC(C)=O)[C@@]21C)[C@@]1(C)C[C@@H](OC(=O)CCC(=O)OC)[C@H](O)C(C)(C)[C@@H]1CC3)C(C)C`: the IC50 in experiment [1], in experiment [2], in experiment [3] and in experiment [4] was over 50 µM each time.

For `C=C(CC[C@@H](C)[C@H]1CC=C2C3=C([C@@H](O)[C@H](OC(C)=O)[C@@]21C)[C@@]1(C)C[C@@H](OC(=O)CN)[C@H](OC(=O)CN)C(C)(C)[C@@H]1CC3)C(C)C`, the IC50 is over 50 µM in experiment [1], 1.7 µM in experiment [2], 47 µM in experiment [3] and 11.5 µM in experiment [4].

On to `C=C(CC[C@@H](C)[C@H]1CC=C2C3=C([C@@H](O)[C@H](OC(C)=O)[C@@]21C)[C@@]1(C)C[C@@H](O)[C@H](OC(=O)CN)C(C)(C)[C@@H]1CC3)C(C)C`, for which the IC50 in experiment [1] is over 50 µM; in experiment [2], 18 µM; in experiment [3] it was over 50 µM; in experiment [4], over 50 µM.

In the case of `C=C(CC[C@@H](C)[C@H]1CC=C2C3=C([C@@H](O)[C@H](OC(C)=O)[C@@]21C)[C@@]1(C)C[C@@H](OC(=O)CNC(=O)OCC2c4ccccc4-c4ccccc42)[C@H](O)C(C)(C)[C@@H]1CC3)C(C)C`, the IC50 in experiment [1], in experiment [2], in experiment [3] and in experiment [4] was over 50 µM throughout.

Turning to `C=C(CC[C@@H](C)[C@H]1CC=C2C3=C([C@@H](O)[C@H](OC(C)=O)[C@@]21C)[C@@]1(C)C[C@@H](OC(=O)CNC(=O)OCC2c4ccccc4-c4ccccc42)[C@H](OC(=O)CNC(=O)OCC2c4ccccc4-c4ccccc42)C(C)(C)[C@@H]1CC3)C(C)C`, the IC50 in experiment [1], in experiment [2], in experiment [3] and in experiment [4] was over 50 µM in each case.

`C=C(CC[C@@H](C)[C@H]1CC=C2C3=C([C@@H](O)[C@H](OC(C)=O)[C@@]21C)[C@@]1(C)C[C@@H](OC(=O)CNC(=O)OC(C)(C)C)[C@H](OC(=O)CNC(=O)OC(C)(C)C)C(C)(C)[C@@H]1CC3)C(C)C`: the IC50 in experiment [1], in experiment [2], in experiment [3] and in experiment [4] was over 50 µM each time.

For the molecule `C=C(CC[C@@H](C)[C@H]1CC=C2C3=C([C@@H](O)[C@H](OC(C)=O)[C@@]21C)[C@@]1(C)C[C@@H](O)[C@H](OC(=O)CCC(=O)OC)C(C)(C)[C@@H]1CC3)C(C)C`, the IC50 in experiment [1], in experiment [2], in experiment [3] and in experiment [4] was over 50 µM in each case.

`C=C(CC[C@@H](C)[C@H]1CC=C2C3=C([C@@H](O)[C@H](OC(C)=O)[C@@]21C)[C@@]1(C)C[C@@H](OC(=O)c2ccccc2)[C@H](OC(=O)c2ccccc2)C(C)(C)[C@@H]1CC3)C(C)C`: the IC50 is over 50 µM in experiment [1], over 69 µM in experiment [2], over 50 µM in experiment [3] and over 69 µM in experiment [4].

Take `C=C(CC[C@@H](C)[C@H]1CC=C2C3=C([C@@H](O)[C@H](OC(C)=O)[C@@]21C)[C@@]1(C)CC[C@H](OS(=O)(=O)O)C(C)(C)[C@@H]1CC3)C(C)C`: the half-maximal inhibitory concentration (IC50) is over 50 µM in experiment [1], 3.1 µM in experiment [2], over 50 µM in experiment [3] and 4.8 µM in experiment [4].

On to `C=C(CC[C@@H](C)[C@H]1CC=C2C3=C([C@@H](O)[C@H](OC(C)=O)[C@@]21C)[C@@]1(C)C[C@H]2OC(C)(C)O[C@@H]2C(C)(C)[C@@H]1CC3)C(C)C`, for which the half-inhibitory concentration (IC50) in experiment [1], in experiment [2], in experiment [3] and in experiment [4] was over 50 µM each time.

For the molecule `C=C(CC[C@@H](C)[C@H]1CC=C2C3=C([C@@H](O)[C@H](OC(C)=O)[C@@]21C)[C@@]1(C)C[C@@H](OC(=O)CNC(=O)OC(C)(C)C)[C@H](O)C(C)(C)[C@@H]1CC3)C(C)C`, the IC50 in experiment [1], in experiment [2], in experiment [3] and in experiment [4] was over 50 µM throughout.

Turning to `C=C(CC[C@@H](C)[C@H]1CC=C2C3=C(C(=O)[C@H](OC(C)=O)[C@@]21C)[C@@]1(C)C[C@@H](O)[C@H](O)C(C)(C)[C@@H]1CC3)C(C)C`, the IC50 in experiment [1] is over 50 µM; in experiment [2] it was 75 µM; in experiment [3], over 50 µM; in experiment [4] it was over 100 µM.

Take `C=C(CC[C@@H](C)[C@H]1C[C@H](OC)c2c3c(cc(C)c21)[C@@]1(C)C[C@@H](O)[C@H](O)C(C)(C)[C@@H]1CC3)C(C)C`: the IC50 is over 50 µM in experiment [1], 50 µM in experiment [2], over 50 µM in experiment [3] and over 100 µM in experiment [4].

For `C=C(CC[C@@H](C)[C@H]1C[C@@H](OC)c2c3c(cc(C)c21)[C@@]1(C)C[C@@H](O)[C@H](O)C(C)(C)[C@@H]1CC3)C(C)C`, the half-inhibitory concentration (IC50) in experiment [1] is over 50 µM; in experiment [2], 50 µM; in experiment [3] it was over 50 µM; in experiment [4], over 100 µM.

Regarding `C=C(CC[C@@H](C)[C@H]1CC(=O)C2=C3CC[C@H]4C(C)(C)[C@@H](O)[C@H](O)C[C@]4(C)C3=C[C@H](OC(C)=O)[C@@]21C)C(C)C`, the half-inhibitory concentration (IC50) in experiment [1] was over 50 µM; in experiment [2], 25 µM; in experiment [3], over 50 µM; in experiment [4] it was 40 µM.

As for `C=C(CC[C@@H](C)[C@H]1CC=C2C3=C([C@@H](O)[C@H](OC(C)=O)[C@@]21C)[C@@]1(C)C[C@@H]2O[C@@H]2C(C)(C)[C@@H]1CC3)C(C)C`, the IC50 in experiment [1], in experiment [2], in experiment [3] and in experiment [4] was over 50 µM in each case.

Regarding `COC(=O)C[C@@](C)(O)CC(=O)O[C@@H]1C[C@]2(C)C3=C(CC[C@H]2C(C)(C)C1=O)[C@]1(C)CC[C@H]([C@H](C)CCC(O)C(C)(C)O)[C@@]1(C)CC3` (some centres not stated), the IC50 was over 50 µM in experiment [1], 70 µM in experiment [2], over 50 µM in experiment [3] and over 100 µM in experiment [4].

For `C=C(CC[C@@H](C)[C@H]1CC=C2C3=C([C@@H](O)[C@H](OC(C)=O)[C@@]21C)[C@@]1(C)C[C@@H](OC(=O)CN)[C@H](O)C(C)(C)[C@@H]1CC3)C(C)C`, the IC50 in experiment [1] is over 50 µM; in experiment [2], 23 µM; in experiment [3], over 50 µM; in experiment [4], over 50 µM.

For the molecule `C=C(CC[C@@H](C)[C@H]1CC=C2C3=C([C@@H](O)[C@H](OC(C)=O)[C@@]21C)[C@@]1(C)C[C@@H](OCOC)[C@H](O)C(C)(C)[C@@H]1CC3)C(C)C`, the IC50 in experiment [1] was over 50 µM; in experiment [2], over 80 µM; in experiment [3], over 50 µM; in experiment [4], over 80 µM.

Turning to `C=C(CC[C@@H](C)[C@H]1CC=C2C3=C([C@@H](O)[C@H](OC(C)=O)[C@@]21C)[C@@]1(C)C[C@@H](O)[C@H](OCOC)C(C)(C)[C@@H]1CC3)C(C)C`, the IC50 in experiment [1] was over 50 µM; in experiment [2], over 80 µM; in experiment [3], over 50 µM; in experiment [4], over 80 µM.

Regarding `C=C(CC[C@@H](C)[C@H]1CC=C2C3=C([C@@H](O)[C@H](OC(C)=O)[C@@]21C)[C@@]1(C)C[C@@H](OC(=O)CCC(=O)NO)[C@H](O)C(C)(C)[C@@H]1CC3)C(C)C`, the IC50 in experiment [1] was over 50 µM; in experiment [2], 8 µM; in experiment [3], over 50 µM; in experiment [4] it was over 50 µM.

On to `C=C(CC[C@@H](C)[C@H]1CC=C2C3=C([C@@H](O)[C@H](OC(C)=O)[C@@]21C)[C@@]1(C)C[C@@H](O)[C@H](OC(=O)c2ccccc2)C(C)(C)[C@@H]1CC3)C(C)C`, for which the IC50 in experiment [1] was over 50 µM; in experiment [2] it was over 80 µM; in experiment [3] it was over 50 µM; in experiment [4], over 80 µM.

In the case of `C=C(CC[C@@H](C)[C@H]1CC=C2C3=C([C@@H](OC(C)=O)[C@H](OC(C)=O)[C@@]21C)[C@@]1(C)C[C@@H](OC(C)=O)[C@H](OC(C)=O)C(C)(C)[C@@H]1CC3)C(C)C`, the IC50 in experiment [1], in experiment [2], in experiment [3] and in experiment [4] was over 50 µM in each case.

For the molecule `C=C(CC[C@@H](C)[C@H]1CC=C2C3=C([C@@H](O)[C@H](OC(C)=O)[C@@]21C)[C@@]1(C)C[C@@H](OC(=O)c2ccccc2)[C@H](O)C(C)(C)[C@@H]1CC3)C(C)C`, the IC50 is over 50 µM in experiment [1], over 80 µM in experiment [2], over 50 µM in experiment [3] and over 80 µM in experiment [4].

Turning to `C=C(CC[C@@H](C)[C@H]1CC=C2C3=C([C@@H](O)[C@H](OC(C)=O)[C@@]21C)[C@@]1(C)C[C@@H](OCOC)[C@H](OCOC)C(C)(C)[C@@H]1CC3)C(C)C`, the IC50 in experiment [1] is over 50 µM; in experiment [2] it was over 80 µM; in experiment [3] it was over 50 µM; in experiment [4] it was over 80 µM.

With `C=C(CC[C@@H](C)[C@H]1CC=C2C3=C([C@@H](O)[C@H](O)[C@@]21C)[C@@]1(C)C[C@@H](O)[C@H](O)C(C)(C)[C@@H]1CC3)C(C)C`, the IC50 in experiment [1] is over 50 µM; in experiment [2], 48 µM; in experiment [3], over 50 µM; in experiment [4] it was over 50 µM.

With `C[C@H](CCC(O)C(C)(C)O)[C@H]1CC[C@@]2(C)C3=C(CC[C@]12C)[C@@]1(C)C[C@@H](OC(=O)CC(C)(O)CC(=O)O)C(=O)C(C)(C)[C@@H]1CC3` (some centres not stated) [CLAVARIC ACID], the IC50 in experiment [1] was over 50 µM; in experiment [2], 47 µM; in experiment [3], over 50 µM; in experiment [4] it was 85 µM.

On to `C[C@H](CCC(O)C(C)(C)O)[C@H]1CC[C@@]2(C)C3=C(CC[C@]12C)[C@@]1(C)C[C@@H](O)C(=O)C(C)(C)[C@@H]1CC3` (some centres not stated) [CLAVARINONE], for which the IC50 is over 50 µM in experiment [1], 68 µM in experiment [2], over 50 µM in experiment [3] and over 100 µM in experiment [4].
